ChEMBL document CHEMBL1128485, “(E)-4-(2-[[3-(indol-5-yl)-1-oxo-2-butenyl]amino]phenoxy)butyric acid derivatives: a new class of steroid 5 alpha-reductase inhibitors in the rat prostate. 1” (J Med Chem, 1995)

What was measured:
[1] = biological target: T1, Steroid 5-alpha-reductase (Rattus norvegicus, UniProt P24008+P31214); assay: (§1) Inhibitory activity against Steroid 5-alpha-reductase in prostates from male rats; type: tissue-based, Prostate gland
T1 sequence (P24008 whole entry): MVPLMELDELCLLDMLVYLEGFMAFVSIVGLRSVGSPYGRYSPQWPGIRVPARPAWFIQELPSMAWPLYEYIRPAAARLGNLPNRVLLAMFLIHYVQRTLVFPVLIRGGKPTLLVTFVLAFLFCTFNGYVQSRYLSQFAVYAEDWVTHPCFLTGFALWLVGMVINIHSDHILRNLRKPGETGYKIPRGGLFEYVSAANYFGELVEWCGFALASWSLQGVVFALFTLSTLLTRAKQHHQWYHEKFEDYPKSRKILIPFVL
T1 sequence (P31214 whole entry): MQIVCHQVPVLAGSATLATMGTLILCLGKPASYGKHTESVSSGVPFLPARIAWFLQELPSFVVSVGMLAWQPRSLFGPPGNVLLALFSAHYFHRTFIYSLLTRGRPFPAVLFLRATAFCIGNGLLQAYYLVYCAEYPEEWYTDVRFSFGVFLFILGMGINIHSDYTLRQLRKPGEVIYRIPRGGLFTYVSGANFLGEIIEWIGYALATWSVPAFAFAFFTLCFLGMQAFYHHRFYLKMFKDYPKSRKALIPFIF
Outline: (§2)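 Ventral prostate from male Wistar rats (200–300 g), homogenized in ice-cold 0.32 M sucrose, 1 mM DTT, 20 mM sodium phosphate pH 6.5. Particulate pellet spun at 140000g, stored at –80 °C, used at 1 mg protein. Compounds added in ethanol. Incubated 37 °C, 20 min, extracted with ethyl acetate. [14C]T and DHT measured by TLC radioscan. IC50 given as mean ± SE of three experiments.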

[2] = biological target: Steroid 5-alpha-reductase (Rattus norvegicus) (UniProt P24008+P31214); assay: as §1; type: tissue-based; design: concentration or dose not given beside the values; details: Prostate gland; concentration not given here
Outline: as §2, with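 “protein. Reaction run in 40 mM phosphate pH 6.5 with 1 mM DTT, 150 µM NADPH and 3 µM [14C]testosterone.” for “protein.”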

| Structure (SMILES) | IC50 [1] | inhibition [2] |
| --- | --- | --- |
| C/C(=C\C(=O)Nc1ccccc1OCCCC(=O)O)c1ccc2c(ccn2C(c2ccc(C)cc2)c2ccc(C)cc2)c1 | 8.8 nM |  |
| CCCn1ccc2cc(/C(C)=C/C(=O)Nc3ccccc3OCCCC(=O)O)ccc21 | 190 nM |  |
| C/C(=C\C(=O)Nc1cc(F)ccc1OCCCC(=O)O)c1ccc2c(ccn2C(c2ccccc2)c2ccccc2)c1 |  | 52% |
| CCCCC(CC)n1ccc2cc(/C(C)=C/C(=O)Nc3ccccc3OCCCC(=O)O)ccc21 (stereo unspecified) | 7.1 nM |  |
| C/C(=C\C(=O)Nc1ccc(C)cc1OCCCC(=O)O)c1ccc2c(ccn2C(c2ccccc2)c2ccccc2)c1 | 14 nM |  |
| CCCCCCCn1ccc2cc(/C(C)=C/C(=O)Nc3ccccc3OCCCC(=O)O)ccc21 | 120 nM |  |
| C/C(=C\C(=O)Nc1cc(Cl)ccc1OCCCC(=O)O)c1ccc2c(ccn2C(c2ccccc2)c2ccccc2)c1 |  | 38% |
| C/C(=C\C(=O)Nc1ccccc1OCCCC(=O)O)c1ccc2c(ccn2C(C)c2ccccc2)c1 (stereo unspecified) | 19 nM |  |
| C/C(=C\C(=O)Nc1ccccc1OCCCC(=O)O)c1ccc2c(ccn2C)c1 | 780 nM |  |
| CCCCCC(c1ccccc1)n1ccc2cc(/C(C)=C/C(=O)Nc3ccccc3OCCCC(=O)O)ccc21 (stereo unspecified) | 25 nM |  |
| C/C(=C\C(=O)Nc1ccccc1OCCCC(=O)O)c1ccc2c(ccn2C(CC(C)C)c2ccccc2)c1 (stereo unspecified) | 6.3 nM |  |
| CCCC(C)n1ccc2cc(/C(C)=C/C(=O)Nc3ccccc3OCCCC(=O)O)ccc21 (stereo unspecified) | 7.8 nM |  |
| CCCC(CCC)n1ccc2cc(/C(C)=C/C(=O)Nc3ccc(OCCCC(=O)O)cc3)ccc21 |  | 28% |
| COc1ccc(C(c2ccc(OC)cc2)n2ccc3cc(/C(C)=C/C(=O)Nc4ccccc4OCCCC(=O)O)ccc32)cc1 | 9.8 nM |  |
| C/C(=C\C(=O)Nc1ccccc1OCCCC(=O)O)c1ccc2c(ccn2C(c2ccc(Cl)cc2)c2ccc(Cl)cc2)c1 | 25 nM |  |
| C/C(=C\C(=O)Nc1ccccc1OCCCC(=O)O)c1ccc2c(ccn2C(c2ccccc2C)c2ccccc2C)c1 | 19 nM |  |
| COc1ccc(C(c2ccccc2)n2ccc3cc(/C(C)=C/C(=O)Nc4ccccc4OCCCC(=O)O)ccc32)cc1 (stereo unspecified) | 8.8 nM |  |
| C/C(=C\C(=O)Nc1ccccc1OCCCC(=O)O)c1ccc2c(ccn2Cc2ccc(C(F)(F)F)cc2)c1 | 300 nM |  |
| CCCCC(c1ccccc1)n1ccc2cc(/C(C)=C/C(=O)Nc3ccccc3OCCCC(=O)O)ccc21 (stereo unspecified) | 9.8 nM |  |

| Structure (SMILES) | IC50 [1] | inhibition [2] |
| --- | --- | --- |
| C/C(=C\C(=O)Nc1ccccc1OCCCC(=O)O)c1ccc2c(ccn2Cc2ccccc2C)c1 | 69 nM |  |
| C/C(=C\C(=O)Nc1ccccc1OCCCC(=O)O)c1ccc2c(ccn2Cc2ccc(C(C)(C)C)cc2)c1 | 170 nM |  |
| C/C(=C\C(=O)Nc1ccccc1OCCCC(=O)O)c1ccc2c(ccn2C(C)c2ccc3ccccc3c2)c1 (stereo unspecified) |  | 26% |
| CCCC(C(C)C)n1ccc2cc(/C(C)=C/C(=O)Nc3ccccc3OCCCC(=O)O)ccc21 (stereo unspecified) | 7.2 nM |  |
| C/C(=C\C(=O)Nc1ccccc1OCCCC(=O)O)c1ccc2c(ccn2C(c2ccccc2)c2cccnc2)c1 (stereo unspecified) | 47 nM |  |
| CCC(c1ccccc1)n1ccc2cc(/C(C)=C/C(=O)Nc3ccccc3OCCCC(=O)O)ccc21 (stereo unspecified) | 19 nM |  |
| C/C(=C\C(=O)Nc1ccc(F)cc1OCCCC(=O)O)c1ccc2c(ccn2C(c2ccccc2)c2ccccc2)c1 | 3.6 nM |  |
| CCCC(CCC)n1ccc2cc(/C(C)=C/C(=O)Nc3cccc(OCCCC(=O)O)c3)ccc21 |  | 19% |
| CC(C)=CCn1ccc2cc(/C(C)=C/C(=O)Nc3ccccc3OCCCC(=O)O)ccc21 | 120 nM |  |
| C/C(=C\C(=O)Nc1ccccc1OCCCC(=O)O)c1ccc2c(ccn2C(c2ccccc2)c2ccccc2)c1 | 5.6 nM |  |
| C/C(=C\C(=O)Nc1ccccc1OCCCC(=O)O)c1ccc2c(ccn2CC(C)(C)C)c1.Cc1ccccc1 | 84 nM |  |
| C/C(=C\C(=O)Nc1ccccc1OCCCC(=O)O)c1ccc2c(ccn2C(c2ccccc2)C(C)C)c1 (stereo unspecified) | 25 nM |  |
| CCCCCn1ccc2cc(/C(C)=C/C(=O)Nc3ccccc3OCCCC(=O)O)ccc21 | 23 nM |  |
| C/C(=C\C(=O)Nc1ccccc1OCCCC(=O)O)c1ccc2c(ccn2Cc2ccc(C)cc2)c1 | 88 nM |  |
| CCCC(CC)n1ccc2cc(/C(C)=C/C(=O)Nc3ccccc3OCCCC(=O)O)ccc21 (stereo unspecified) | 9.3 nM |  |
| C/C(=C\C(=O)Nc1ccccc1OCCCC(=O)O)c1ccc2c(ccn2C2c3ccccc3CCc3ccccc32)c1 |  | 31% |
| C/C(=C\C(=O)Nc1cc(C)ccc1OCCCC(=O)O)c1ccc2c(ccn2C(c2ccccc2)c2ccccc2)c1 |  | 45% |
| C/C(=C\C(=O)Nc1ccccc1OCCCC(=O)O)c1ccc2c(ccn2C2CCCCC2)c1 |  | 48% |
| CCCCCCn1ccc2cc(/C(C)=C/C(=O)Nc3ccccc3OCCCC(=O)O)ccc21 | 77 nM |  |

| Structure (SMILES) | IC50 [1] | inhibition [2] |
| --- | --- | --- |
| C/C(=C\C(=O)Nc1ccccc1OCCCC(=O)O)c1ccc2c(ccn2C(c2ccccc2)c2ccc(C(F)(F)F)cc2)c1 (stereo unspecified) | 8.1 nM |  |
| COc1ccc(Cn2ccc3cc(/C(C)=C/C(=O)Nc4ccccc4OCCCC(=O)O)ccc32)cc1 | 480 nM |  |
| C/C(=C\C(=O)Nc1cccc(F)c1OCCCC(=O)O)c1ccc2c(ccn2C(c2ccccc2)c2ccccc2)c1 | 15 nM |  |
| CCC(C)n1ccc2cc(/C(C)=C/C(=O)Nc3ccccc3OCCCC(=O)O)ccc21 (stereo unspecified) | 67 nM |  |
| CCCC(c1ccccc1)n1ccc2cc(/C(C)=C/C(=O)Nc3ccccc3OCCCC(=O)O)ccc21 (stereo unspecified) | 9.1 nM |  |
| C/C(=C\C(=O)Nc1ccccc1OCCCC(=O)O)c1ccc2c(ccn2C(c2ccccc2)c2ccncc2)c1 (stereo unspecified) | 26 nM |  |
| CCCCC(C)n1ccc2cc(/C(C)=C/C(=O)Nc3ccccc3OCCCC(=O)O)ccc21 (stereo unspecified) | 6 nM |  |
| CCCCn1ccc2cc(/C(C)=C/C(=O)Nc3ccccc3OCCCC(=O)O)ccc21 | 43 nM |  |
| C/C(=C\C(=O)N(C)c1ccccc1OCCCC(=O)O)c1ccc2c(ccn2C(C)c2ccccc2)c1 (stereo unspecified) |  | 8% |
| C/C(=C\C(=O)Nc1ccccc1OCCCC(=O)O)c1ccc2c(ccn2Cc2cccc(C)c2)c1 | 250 nM |  |
| C/C(=C\C(=O)Nc1ccccc1OCCCC(=O)O)c1ccc2c(ccn2C(c2ccccc2)c2ccccn2)c1 (stereo unspecified) | 37 nM |  |
| CCCCC(CCCC)n1ccc2cc(/C(C)=C/C(=O)Nc3ccccc3OCCCC(=O)O)ccc21 | 21 nM |  |
| C/C(=C\C(=O)Nc1ccccc1OCCCC(=O)O)c1ccc2c(ccn2C(C(C)C)C(C)C)c1 | 14 nM |  |
| C/C(=C\C(=O)Nc1ccccc1OCCCC(=O)O)c1ccc2c(ccn2CC(C)C)c1 | 160 nM |  |
| C/C(=C\C(=O)Nc1ccccc1OCCCC(=O)O)c1ccc2c(ccn2Cc2ccc(F)cc2)c1 | 97 nM |  |
| C/C(=C\C(=O)Nc1ccccc1SCCCC(=O)O)c1ccc2c(ccn2C(c2ccccc2)c2ccccc2)c1 | 39 nM |  |
| CCCCCC(CCCCC)n1ccc2cc(/C(C)=C/C(=O)Nc3ccccc3OCCCC(=O)O)ccc21 | 25 nM |  |
| CCCCc1ccc(Cn2ccc3cc(/C(C)=C/C(=O)Nc4ccccc4OCCCC(=O)O)ccc32)cc1 | 100 nM |  |
